According to ChEMBL document CHEMBL1275449, “Potent in vitro antifungal activities of naturally occurring acetylenic acids” (Antimicrob Agents Chemother, 2008):
Calls of active or inactive are those of the source.

How the values were obtained:
Assay type in all cases: functional, organism-based
Nakaseomyces glabratus [1] = assay: Antifungal activity against Candida glabrata ATCC 90030 at 169.8 uM after 48 hrs by CLSI method
Summary of the method: (§1)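 Candida inocula came from 24–72-h SD agar colonies suspended in saline. They were diluted by OD630 standard curve into RPMI 1640 (0.2% dextrose, 0.03% glutamine, 0.165 M MOPS, pH 7.0) to 1.5 × 10³ CFU/ml. Compounds were run as 11 twofold dilutions in 20% DMSO-saline, in duplicate, at 35°C for 48 h, with OD530 read before and after. Percent growth at the top concentration, IC50, MIC, and MFC (SD agar plating) were derived.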

Candida parapsilosis [2] = assay: Antifungal activity against Candida parapsilosis ATCC 22019 at 169.8 uM after 48 hrs by CLSI method
Summary of the method: (§2)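 Yeast suspensions made from 3-5 colonies off 24-72 h SD agar plates in saline. They were diluted by OD630 standard curve in RPMI 1640 (0.2% dextrose, 0.03% glutamine, 0.165 M MOPS, pH 7.0) to 1.5 × 10³ CFU/ml. Twofold dilutions (11 concentrations, 20% DMSO-saline) run in duplicate. OD530 read before and after 35°C, 48 h. Line values are top test concentrations; no-growth endpoints give MIC/MFC.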

Aspergillus fumigatus [3] = assay: Antifungal activity against Aspergillus fumigatus ATCC 204305 at 169.8 uM after 48 hrs by CLSI method
Aspergillus flavus = assay: Antifungal activity against Aspergillus flavus ATCC 204304 at 169.8 uM after 48 hrs by CLSI method
Nakaseomyces glabratus [4] = assay: Antifungal activity against Candida glabrata ATCC 90030 at 187.7 uM after 48 hrs by CLSI method; summary of the method: as §1
Candida parapsilosis [5] = assay: Antifungal activity against Candida parapsilosis ATCC 22019 at 187.7 uM after 48 hrs by CLSI method; summary of the method: as §2
Aspergillus fumigatus [6] = assay: Antifungal activity against Aspergillus fumigatus ATCC 204305 at 187.7 uM after 48 hrs by CLSI method
Aspergillus fumigatus [7] = assay: Antifungal activity against Aspergillus fumigatus ATCC 90906 at 187.7 uM after 48 hrs by CLSI method
Candida albicans [8] = assay: Antifungal activity against Candida albicans ATCC 14053 at 198.1 uM after 48 hrs by CLSI method
Candida albicans [9] = assay: Antifungal activity against Candida albicans ATCC 32354 at 198.1 uM after 48 hrs by CLSI method; summary of the method: as §1
Candida parapsilosis [10] = assay: Antifungal activity against Candida parapsilosis ATCC 22019 at 198.1 uM after 48 hrs by CLSI method; summary of the method: as §2
Aspergillus fumigatus [11] = assay: Antifungal activity against Aspergillus fumigatus ATCC 90906 at 198.1 uM after 48 hrs by CLSI method
Candida albicans [12] = assay: Antifungal activity against Fluconazole resistant Candida albicans isolate 1 at 168.9 uM after 48 hrs by CLSI method
Summary of the method: (§3)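 Candida in CLSI broth microdilution. Saline colony suspension set to 1.5 × 10³ CFU/ml (final) in MOPS-buffered RPMI 1640, pH 7.0. Test agent given as twofold serial dilutions in 20% DMSO-saline, duplicate wells. 35°C for 48 h. Growth read as OD530 before and after incubation. Percent inhibition scored at the highest test concentration.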

[13] = tested on: Trichophyton mentagrophytes; assay: Antifungal activity against Trichophyton mentagrophytes ATCC MYA-4439 at 168.9 uM after 5 days by CLSI method
Candida albicans [14] = assay: Antifungal activity against Fluconazole resistant Candida albicans isolate 1 at 9.4 uM after 48 hrs by CLSI method; summary of the method: as §3
Nakaseomyces glabratus [15] = assay: Antifungal activity against Candida glabrata ATCC 90030 at 9.4 uM after 48 hrs by CLSI method; summary of the method: as §3
Pichia kudriavzevii = assay: Antifungal activity against Candida krusei ATCC 6258 at 9.4 uM after 48 hrs by CLSI method; summary of the method: as §3
Candida parapsilosis [16] = assay: Antifungal activity against Candida parapsilosis ATCC 22019 at 9.4 uM after 48 hrs by CLSI method; summary of the method: as §3
Aspergillus fumigatus [17] = assay: Antifungal activity against Aspergillus fumigatus ATCC 90906 at 9.4 uM after 48 hrs by CLSI method
Summary of the method: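 Aspergillus growth on 1–6-week potato dextrose slants scraped and Miracloth-filtered. Inoculum sized by OD630 curve to 2.7 × 10⁴ CFU/ml (final) in 5% Alamar blue-RPMI 1640 (MOPS, pH 7.0). Duplicate twofold dilutions from 20% DMSO-saline. 35°C for 48 h. Fluorescence 544/590 nm read before and after. Percent inhibition taken at the highest test concentration.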

[18] = tested on: Trichophyton mentagrophytes; assay: Antifungal activity against Trichophyton mentagrophytes ATCC MYA-4439 at 9.4 uM after 5 days by CLSI method
Summary of the method: (§4)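 Trichophyton growth scraped from 1–6-week potato dextrose slants and filtered through Miracloth. Inoculum 2.7 × 10⁴ CFU/ml (final) in 5% Alamar blue-RPMI 1640 buffered with MOPS, pH 7.0. Duplicate twofold dilutions from 20% DMSO-saline. Incubated 35°C for 5 days. Fluorescence read at 544 nm excitation, 590 nm emission. Inhibition assessed at the highest test concentration.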

[19] = tested on: Trichophyton mentagrophytes; assay: Antifungal activity against Trichophyton mentagrophytes ATCC 9533 at 9.4 uM after 5 days by CLSI method; summary of the method: as §4

Measured: Activity

CCCCCCCCCCCCC#CCCCCC(=O)O [6-NONADECYNOIC ACID]
inactive: Nakaseomyces glabratus [1] | Candida parapsilosis [2] | Aspergillus fumigatus [3] | Aspergillus flavus

CCCCCCCCCCC#CCCCCC(=O)O
inactive: Nakaseomyces glabratus [4] | Candida parapsilosis [5] | Aspergillus fumigatus [6] | Aspergillus fumigatus [7]

CCCCCCCCCC#CCCCCC(=O)O
inactive: Candida albicans [8] | Candida albicans [9] | Candida parapsilosis [10] | Aspergillus fumigatus [11]

CCCCCC#CCC#CCC#CCC#CCCCC(=O)O
inactive: Candida albicans [12] | [13]

CC(=O)N1CCN(c2ccc(OCC3COC(Cn4ccnc4)(c4ccc(Cl)cc4Cl)O3)cc2)CC1 (stereo unspecified) [KETOCONAZOLE]
inactive: Candida albicans [14] | Nakaseomyces glabratus [15] | Pichia kudriavzevii | Candida parapsilosis [16] | Aspergillus fumigatus [17] | [18] | [19]
